# UCH37 inh: inhibitors of human deubiquitinating enzyme UCH37. inhibition, % (test concentration not listed). 330,000 compounds, 0.33% hits. purified proteasome/UCH37, Ub-AMC cleavage fluorescence. Q9Y5K5;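 active = mean inhibition over replicate wells above about 20%, limit read from the data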;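 also: 0% = compound-free wells with enzyme and 100% = wells lacking proteasome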
# Target sequence (Q9Y5K5 whole entry, looked up): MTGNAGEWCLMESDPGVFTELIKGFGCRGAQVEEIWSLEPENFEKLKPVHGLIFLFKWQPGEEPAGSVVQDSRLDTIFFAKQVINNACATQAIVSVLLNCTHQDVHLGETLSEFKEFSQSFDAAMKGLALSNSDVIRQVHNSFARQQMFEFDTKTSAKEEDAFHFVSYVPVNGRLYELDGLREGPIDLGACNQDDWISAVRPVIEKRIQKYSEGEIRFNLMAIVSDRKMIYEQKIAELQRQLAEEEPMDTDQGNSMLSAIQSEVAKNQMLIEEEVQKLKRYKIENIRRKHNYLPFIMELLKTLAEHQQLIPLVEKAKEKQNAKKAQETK
#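 Material: Human UCH37 enzyme supplied as purified proteasome complex | Schedule: 30 min compound-proteasome preincubation then 25 min substrate reaction, room temperature | Detection: AMC fluorescence from Ub-AMC cleavage, excitation 355 nm, emission 460 nm | Benchmarks: Wells without proteasome as full block, compound-free enzyme plus substrate as uninhibited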
# Fh CTSL1 inh: blocks F. hepatica cathepsin L1 in PFM18AAP counter-screen; 300,000 compounds, 0.49% hits; recombinant F. hepatica cathepsin L1, Z-Leu-Arg-MCA fluorescence; inhibition, % at 5.96 µM;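 active = inhibition above the mean of all tested compounds plus 3 SD, set per screening campaign, cut at about 17% in these data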;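 also: 0% = plate median of test compound wells and 100% = 1 µM Z-Phe-Ala-diazomethylketone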
# SUMO HTRF inh: inhibitors of human SUMOylation (UBC9); inhibition, % at 35 µM; HTRF SUMOylation assay, SAE1/SAE2 + UBC9, in vitro; 290,000 compounds, 0.36% hits; P63279; in the data active = inhibition above about 50%, passing the limit was not always enough
# Target sequence (P63279 whole entry, looked up): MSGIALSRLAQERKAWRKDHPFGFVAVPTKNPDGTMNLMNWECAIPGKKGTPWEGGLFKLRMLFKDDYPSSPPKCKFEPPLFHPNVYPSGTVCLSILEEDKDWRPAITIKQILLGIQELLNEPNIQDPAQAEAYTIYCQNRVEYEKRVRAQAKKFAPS
# Neddyl block: blocks human cullin neddylation. inhibition, % at 25 µM. TR-FRET cullin neddylation, biochemical. 360,000 compounds, 0.58% hits; in the data active = inhibition above about 36%
# An asterisk follows results filed as active; i = inactive; x = no result shown. Sampled rows, rich in hits. Any-hit rate of the full collection: about 1.4%.
SMILES,UCH37 inh,Fh CTSL1 inh,SUMO HTRF inh,Neddyl block
COc1ccc2[nH]cc(C(=O)CCl)c2c1,1,74*,15,21
CCN1CCN(c2ccc(N3CCN(C(=O)c4ccc(Br)o4)CC3)nn2)CC1,-98,-1,x,48*
CCOC(=O)c1c(NC(=O)CCS(=O)(=O)c2ccccc2)sc2c1CC(C)(C)NC2(C)C,0,39*,10,3
CCCCn1c(NC(C)=O)c(C#N)c2nc3ccccc3nc21,i,2,102*,x
CCCCC1S/C(=N/N=Cc2cccs2)NC1=O (stereo not given),8,x,x,x
Oc1oc(-c2ccccc2Br)nc1C=Nc1ccc(Br)cn1,0,63*,46,7
Cc1ccc(/C=N/Nc2ccnc3cc(Cl)ccc23)c(C)c1,x,-2,-5,45*
Cc1[nH]n(-c2ccccc2)c(=O)c1C(c1cccc([N+](=O)[O-])c1O)c1c(C)[nH]n(-c2ccccc2)c1=O,3,-2,62*,-29
O=C(NN=C/C=C/c1ccc(Br)cc1)c1ccc2c(c1)OCO2,6,x,x,x
O=C(O)c1ccc2c(=O)n3c(nc2c1)/C(=C/c1cccc(Cl)c1Cl)CC3,-84,4,21,52*
COc1ccc(/C=C(\C#N)C(=O)OCC(=O)NCc2ccccc2Cl)cc1,-4,-5,55*,10
Cc1ccc(-n2c(C)cc(/C=N/NC(N)=S)c2C)cc1,x,31*,-32,19
CC(=NO)C(=O)NCc1ccncc1,4,x,x,x
O=C(C[n+]1ccccc1)NN=Cc1ccccc1[N+](=O)[O-],6,x,x,x
CCCCCc1cc(=O)oc2c(C(CCN3CCN(c4ccccc4)CC3)c3ccc4c(c3)OCO4)c(OC)cc(OC)c12 (stereo not given),-1,33*,-9,26
CN(C)C=Nc1ccc2nc3c(cc2c1)[nH]c1ccccc13,i,7,50*,x
CCOC(=O)Nc1ccc2c(c1)N(C(=O)CCN(CC)CC)c1ccccc1S2=O (stereo not given),5,17*,4,4
CCN(Cc1ccccc1)c1ccc(C=NN=C(N)N)cc1,-149,x,x,x
Cc1ccc(C(=O)NN=Cc2ccc([N+](=O)[O-])s2)cn1,12,x,x,x
Cn1ncc(C#N)c1N=CN1CCCCC1,1,x,x,x
COc1ccc(/C=N/OCC(=O)N=Nc2c(O)[nH]c3ccc(Br)cc23)cc1,x,-1,39,-17
Cn1c(-c2ccc(C=O)s2)nc2ccccc21,-117,-2,56*,x
COc1ccc(C(=O)Nc2ccccc2C(=O)N(Cc2ccco2)C(C(N)=O)C(C)C)cc1 (stereo not given),3,38*,18,-15
CCS(=O)(=O)Nc1cccc(C2=NN(S(=O)(=O)CC)C(c3cccs3)C2)c1 (stereo not given),4,1,-14,7
C/C(=C\C(=S)Nc1ccccc1)Nc1ccc2ccccc2c1,-22,2,35,5
SMILES,UCH37 inh,Fh CTSL1 inh,SUMO HTRF inh,Neddyl block
O=C(CSCc1ccccc1)NN=Cc1ccccc1OCc1ccccc1,3,x,x,x
CN(CCc1ccccc1)C1CCCN(S(=O)(=O)CC(F)(F)F)C1 (stereo not given),-1,19*,22,-10
CN(C)C=Nc1cc(=O)n(C)c(=O)n1Cc1ccccc1,2,x,x,x
Cn1c(SCc2cccc(F)c2)nnc1-c1ccccn1,1,3,15,4
COc1ccccc1N1CCN(N=Cc2sccc2C)CC1,2,x,x,x
Cc1nnc(SCC2=C(C(=O)O)N3C(=O)C(NC(=O)c4cccc(F)c4F)C3SC2)s1 (stereo not given),4,29*,18,3
COc1cc(NC(=O)Cc2ccccc2)c(C(=O)O)cc1OC,1,-1,21,3
CN(C)c1ccc(/C=N/NC(=O)c2ccc3nc[nH]c3c2)cc1,x,21*,13,0
CN(C)C=Nc1ncc(C(=O)c2ccc(Cl)cc2)s1,7,x,x,x
COc1ccc(C(=O)Nc2ccccc2C(=O)NCCN2CCOCC2)cc1,3,23*,-2,0
CC1C(=O)NN=C1C(=O)NN=Cc1ccc(O)cc1O (stereo not given),0,x,x,x
c1ccc(-n2cc(CN3CCCC(CN4CCCC4)C3)c(-c3ccc4c(c3)OCO4)n2)cc1 (stereo not given),x,2,-6,-7
Cc1ccc[n+](CC(=O)Nc2ccc([N+](=O)[O-])cc2)c1,5,31*,15,-28
O=C(NN1C(=O)/C(=C/c2ccc(O)cc2)SC1=S)c1cccc(O)c1,6,20*,4,-62
Cc1cc(/C=N/NC(N)=S)c(O)c(/C=N/NC(N)=S)c1,x,19*,35,-64
O=C(O)CSc1cc(NS(=O)(=O)c2ccc(Cl)cc2)c2ccccc2c1O,x,0,77*,-27
C/C(C=NNC(=O)CN1CCN(Cc2ccc(Cl)cc2)CC1)=C\c1ccco1,8,x,x,x
O=C(/C=C\c1ccc(-c2ccccc2)o1)c1ccccc1,-1,66*,31,-3
Cn1c(=O)c2c(nc(CN3CCc4ccccc4C3)n2Cc2cccc(Cl)c2)n(C)c1=O,23*,0,-10,-41
O=c1[nH]c(=S)[nH]c2nc(-c3ccccc3)cnc12,7,5,x,-21
Cc1cc(NC(=O)CSc2ccc3nnc(-c4ccccn4)n3n2)no1,-14,-2,8,41*
CC(=O)Oc1ccc(C=NNC(=O)CCSc2ccccc2)cc1,3,x,x,x
CC(CC(=O)NC1CCCCC1)=NNC(=O)COc1ccc(C)cc1Br,-1,x,x,x
Nc1cc2nn(-c3ccccc3)nc2cc1Cl,-105,x,78*,x
COc1cc(C=NNC(=O)c2ccncc2)ccc1Oc1ccc([N+](=O)[O-])cn1,7,x,x,x
SMILES,UCH37 inh,Fh CTSL1 inh,SUMO HTRF inh,Neddyl block
Cc1ccc(C=NNC(=O)c2cc(C)oc2C)o1,-2,x,x,x
CN(CCO)c1cc(N2CCCCC2)c2nonc2c1[N+](=O)[O-],5,3,8,-48
CCC1CCCN1Cn1cnc2c([nH]c3ccc(Cl)cc32)c1=O (stereo not given),-12,19*,11,20
CC1(C)CC(=O)C(C2C3=C(CC(C)(C)CC3=O)Oc3ccccc32)=C(O)C1 (stereo not given),2,17*,-6,2
O=C(NN=Cc1ccccc1Cl)C1CC1,0,x,x,x
O=C1CC(c2ccc3c(c2)OCO3)CN1 (stereo not given),27*,2,4,7
COc1ccc(OC)c(Nc2cc3ccccc3c(=O)[nH]2)c1,-2,70*,x,24
COCCNC(=O)CN1C(=O)COc2ccc(Cl)cc21,5,18*,-12,27
COc1ccc(OC)c(Nc2nnc(C)c(=O)[nH]2)c1,5,-4,7,x
Cc1ccc(-c2cc(C(=O)NN=Cc3ccco3)n[nH]2)s1,5,x,x,x
CC1=CC(=O)c2c(O)ccc(O)c2C1=O,x,18*,90*,x
Cc1cc2nc3ccc(N(C)C)cc3nc2cc1N,x,-2,x,79*
